# Autophagy mod: autophagy modulators in MEF cells, primary screen, imaging, high-content, MEF GFP-LC3; MEF GFP-LC3 puncta imaging; test concentration mostly 10 µM; calls only at 10 µM (by protocol); 190,000 compounds, 0.98% hits;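 active means percentage of spot-positive cells more than 3 SD above its plate mean, without a fluorescence outlier flag or 80% toxicity; inconclusive means no clear call, values can overlap the other calls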;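 further: spot-positive cell cutoff set from DMSO-treated cells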
# CHOP inhibitor: inhibitors of CHOP promoter induction, primary screen, cell-based, unfolded protein response, luciferase reporter; CHO-K1 CHOP-promoter luciferase, tunicamycin-induced, 15-18 h; inhibition, % at 10 µM; 220,000 compounds, 3.8% hits;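 active means compounds that reduced the stress-induced luciferase reporter signal by more than about 70% of percent inhibition, limit read from the data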;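 further: 0% = tunicamycin plus vehicle and 100% = wells without tunicamycin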
# MT stabilize HCS: microtubule stabilizers in HeLa cells, primary screen, imaging, high-content imaging | HeLa tubulin immunostaining HCS, 24 h; share of cells brighter than vehicle mean+2SD | % tubulin-high responders, % at 10 µM | 200,000 compounds, 0.83% hits | AID 2205, 2009;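 active means plate Z-score above 3 for both tubulin-high and condensed-nucleus cell shares, with cell loss under 80%, at 10 µM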;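 further: anti alpha tubulin signal scored within the nucleus-defined area of each cell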
# bCat nuc transl: modulators of beta-catenin nuclear translocation, primary screen, imaging, HeLa cells, immunofluorescence, high-content. nuclear translocation activity, % at 5 µM. 190,000 compounds, 0.3% hits;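 active means nuclear translocation activity above 50% at 5 µM, with a well cell count of 50 or more; inconclusive means wells under 50 cells across six images, flagged as toxic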;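 further: per-cell ratio of nuclear to cytoplasmic median beta-catenin stain intensity; plate controls were DMSO negative control for no effect and GSK-3 inhibitor IX positive control for full effect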
#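 Read-out: Nuclear/cytoplasmic beta-catenin signal ratio, % activation | Assay system: Human HeLa cell line | Times: 24 h compound exposure at 37°C, 5% CO2 | Signal: Fluorescence imaging of beta-catenin antibody stain plus DAPI | Dosing: 5 µM primary, 0.02–20 µM confirmation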
# L major viab: Leishmania major promastigote growth inhibition, primary screen | AID 1063, 2008 | 200,000 compounds, 9% hits | inhibition, % at 10 µM | Leishmania major promastigotes, resazurin fluorescence viability; in the data active means inhibition above about 50%;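 further: promastigotes grown with compound for 44 hours at 28 °C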
# Dynein cargo inh: inhibitors of GR-EGFP nuclear translocation, primary screen, dynein cargo transport inhibitor project, imaging, high-content, 3617.4 mouse cells; test concentration mostly 20 µM; stimulated with dexamethasone, 1 µM; stronger effect = lower value; z-score, hits read low; 220,000 compounds, 0.47% hits;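 active means plate z-score of nuclear minus cytoplasmic receptor signal below a set negative limit, without overly bright fluorescence or cell loss, cut at about -3.5 in these data, passing the limit was not always enough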;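 further: z-score of nuclear minus cytoplasmic ring GR-EGFP intensity difference per well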
#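 medium = tetracycline-free induction medium containing charcoal-stripped FBS | also added = 1.0 µM final dexamethasone stimulus | schedule = 48 h induction, 1 h compound, 30 min dex at 37 °C | technique = fixed, Hoechst-stained cells imaged at 10x for EGFP | measure = GR-EGFP nuclear translocation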
# Dynein inh conf: dynein cargo transport inhibitors, GR-EGFP translocation, confirmation, imaging, high-content imaging, GR-EGFP cells; shares compounds with Dynein cargo inh; 3617.4 GR-EGFP nuclear translocation imaging, dexamethasone-induced; calls only at 20 µM; 1,000 compounds, 69% hits; AID 463116, 2010;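 active means inhibition of receptor movement into the nucleus at or above a set limit in both runs, with normal cell brightness and cell count; inconclusive means limit reached in only one run, brightness and count normal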;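 further: dexamethasone at 1 µM final in well for 30 min; nuclear minus cytoplasmic GR-EGFP mean intensity difference in channel 2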
# * = called active by the depositor; i = inactive; ? = inconclusive; . = no result given; + = active, no number. Most compounds without a hit are left out; they make up all but 12% or so of the library.
SMILES,Autophagy mod,CHOP inhibitor,MT stabilize HCS,bCat nuc transl,L major viab,Dynein cargo inh,Dynein inh conf
COc1ccc(NC2=C(Cl)C(=O)N(CCc3ccccc3)C2=O)cc1,i,2,3,-2,-5,-0.66,.
CCCCn1c(CCC)nc([N+](=O)[O-])c1Sc1ccc(Cl)cn1,i,-32,5,.,75*,-3.6*,+
CC(C)CN1CCC(CN(C)Cc2nc(-c3cnccn3)no2)CC1,i,20,3,0,-2,-0.51,.
COc1ccc(C(=O)CCN2CCN(c3ccccc3OC)CC2)cc1,i,-58,3,0,16,-4.4*,+
Cc1oc(S(=O)(=O)N2CCCCC2)cc1NC(=O)Nc1ccc(F)cc1,.,41,.,0,.,0.48,.
CN1CCN(C2=C(Cl)C(=O)N(c3ccc(Cl)c(Cl)c3)C2=O)CC1,i,29,4,-5,6,-4.6*,?
O=C1CSC(=S)N1Cc1cccnc1,i,2,7,3,100*,-4.6*,i
O=C(/C=C/c1ccc(N2CCCCC2)c([N+](=O)[O-])c1)c1ccc(O)cc1,i,-59,7,0,100*,-3.7*,+
CN(C)c1oc(-c2ccccc2[N+](=O)[O-])nc1C#N,.,18,.,-4,.,-5.1*,i
C=CCN1C(=O)C(CC(=O)Nc2ccccc2)SC1=Nc1ccc(S(N)(=O)=O)cc1 (stereo unspecified),i,-16,3,0,-4,0.2,.
COC(=O)c1ccc(-n2c(C)cc(C(=O)CCl)c2C)cc1,i,90*,13,0,101*,-5*,+
COc1ccc(-c2[nH]ncc2CN(C)CCN2CCOCC2)cc1F,i,3,4,3,5,1.3,.
CC1=NN(c2ccccc2)C(=O)/C1=C\c1sccc1C,.,17,.,-2,.,0.33,.
CCOC(=O)C=C(C(=O)OCC)C(=O)OCC,i,0,5,1,100*,-4.2*,+
COC(=O)c1cc(C#N)c(N2CC(C)OC(C)C2)nc1C (stereo unspecified),i,9,8,2,1,-0.25,.
CC(C)=NOc1nc(N2CCOCC2)nc(N2CCOCC2)n1,.,-16,.,0,.,-0.18,.
CC(=O)C(Cl)C(=O)Nc1ccccc1 (stereo unspecified),i,83*,5,0,3,-4.2*,i
CCOC(=O)C1=C(Cc2ccc(OC)cc2)C(=O)c2ccccc2C1=O,i,95*,45*,2,24,-6.1,+
CCN(CC)c1ccc(/C=N/NC(=O)C(O)(c2ccccc2)c2ccccc2)o1,i,23,2,4,-1,-4.9*,i
COc1ccc(Cc2noc(CN3CCN(C4CCc5ccccc5C4)CC3)n2)cc1OC (stereo unspecified),i,25,3,0,8,-0.15,.
COc1ccc(CC(=O)n2[nH]c(=O)cc(C)c2=O)cc1OC,.,-10,.,-1,.,-5.7*,?
CCCc1[nH]nc2c1C(c1ccsc1)C(C#N)=C(N)O2 (stereo unspecified),i,-4,1,0,31,0.65,.
Cc1nc2ccccc2c(=O)n1/N=C/c1ccc2ccccc2c1O,.,10,.,1,.,0.095,.
COc1cccc(C(=O)/C=C/Nc2ccc(S(=O)(=O)Nc3nc(C)cc(C)n3)cc2)c1,i,11,2,-3,50,0.48,.
COc1ccc(NC(=O)CSc2nnc(C3CC3)n2N)cc1,i,-15,3,-1,-4,0.15,.
SMILES,Autophagy mod,CHOP inhibitor,MT stabilize HCS,bCat nuc transl,L major viab,Dynein cargo inh,Dynein inh conf
COCCN(C(=O)CCl)C(C(=O)NC1CCCCC1)c1ccccc1C (stereo unspecified),i,-56,8,2,99*,-4.4*,+
N/C(=N\OC(=O)c1csnn1)c1ccc(C(F)(F)F)cc1,.,-13,.,0,.,-0.23,.
COc1ccc(OC)c(NC(=O)c2ccc(Cl)cc2)c1,i,-11,3,1,-9,-0.36,.
Cc1ccc(N(C(=O)CCl)C(C(=O)NC2CCCCC2)c2cccnc2)cc1C (stereo unspecified),+,70,11,8,100*,-4.1*,+
O=C(COc1ccccc1Br)NC1CCCC1,i,20,3,0,2,-0.11,.
C/C(=N\Nc1cc(C)nc(NCc2ccccc2)n1)c1ccc([N+](=O)[O-])cc1,.,-15,.,-1,.,0.18,.
Cc1cc(N2CCCC2)c(F)cc1/C=C\[N+](=O)[O-],i,-12,3,-3,52*,-3.9,+
O=[N+]([O-])c1ccc(-n2nnnc2-c2ccccc2)c([N+](=O)[O-])c1,i,-66,5,-1,100*,-6.6*,+
O=C1Nc2ccc(Br)cc2C1=Nc1cccnc1,.,3,.,0,.,-0.38,.
OC(CN1CCN(c2ccccc2)CC1)c1ccc2c(c1)CCN2 (stereo unspecified),.,12,4,-2,1,0.73,.
COc1ccc(Nc2c(-c3ccc(C)cc3)nc3cnccn23)cc1,i,14,2,-3,4,-1.4,.
OC(CNCCc1ccc(Cl)cc1)COc1ccc2ccccc2c1 (stereo unspecified),i,100*,7,0,83*,-8.2*,i
CCOC(=O)/C(=C\c1cn(C)c2ccccc12)[N+](=O)[O-],i,-21,2,-2,33,-3.7*,+
CCOC(=O)c1c(C)oc2c1c(C(c1ccncc1)N1CCOCC1)c(O)c1ccccc12 (stereo unspecified),i,13,5,.,73*,-3.5*,i
COc1ccccc1Nc1ncnc2nc[nH]c12,i,-6,2,.,-2,0.18,.
COc1ccccc1C(=O)/C=C/c1ccc(N2CCCCC2)c([N+](=O)[O-])c1,i,-35,21,0,98*,-5.4*,+
CCN(CC)c1ccc(N=Cc2ccc([N+](=O)[O-])o2)cc1,i,-45,5,0,91*,-3.8*,?
Cc1cccc(NCc2ccccc2OCc2ccccc2F)c1,i,47,2,-1,-2,-0.32,.
O=C(CSc1nc(-c2ccco2)cc(C(F)(F)F)n1)NC1CCCC1,i,50,4,.,5,-0.12,.

# Screens deposited in PubChem BioAssay by several laboratories.
